Test results from ChEMBL document CHEMBL4376814, “Novel cyclin-dependent kinase 9 (CDK9) inhibitor with suppression of cancer stemness activity against non-small-cell lung cancer” (Eur J Med Chem, 2019).
The source made the active and inactive calls. The calls are words filed in the database; no cut-off is given here.

Assays:
HepG2 = assay: Antiproliferative activity against human HepG2 cells assessed as inhibition of cell viability at 500 nM after 72 hrs by CCK-8 assay relative to control; assay type: functional; conditions: HepG2, 72 h
Outline: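 Single-concentration viability screen using CCK-8. Cells were seeded at 3000/well and treated for 72 h. A450 read after 1-4 h with reagent. Percent inhibition calculated against untreated control and blank wells as (Ac−As)/(Ac−Ab)×100%.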

MDA-MB-231 = assay: Antiproliferative activity against human MDA-MB-231 cells assessed as inhibition of cell viability after 72 hrs by CCK-8 assay; assay type: functional, cell-based; conditions: MDA-MB-231, 72 h
Outline: (§1)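 Cells kept at 37 °C, 5% CO2 in DMEM or RPMI-1640 with 10% FBS and 1% penicillin/streptomycin, then seeded at 3000 cells/well (adherent) or 10,000 cells/well (suspension). Exposed to a range of concentrations for 72 h. CCK-8 added for 1-4 h before reading A450. […] Three independent experiments.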

Jurkat = assay: Antiproliferative activity against human Jurkat cells assessed as inhibition of cell viability after 72 hrs by CCK-8 assay; assay type: functional, cell-based; outline: as §1
NCI-H1299 [1] = assay: Down regulation CDK9 expression in human H1299 cells at 0.25 to 1 uM after 24 hrs by Western blot analysis; assay type: functional, cell-based
Outline: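 A549 and H1299 cells treated for 24 h with serial dilutions alongside a DMSO control. Protein extracts resolved and immunoblotted.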

NCI-H1299 [2] = assay: Antitumour activity against human H1299 cells xenografted in Balb/c mouse assessed as tumour weight at 80 mg/kg, po after 21 days by digital caliper method (reference value: 2.17 g); assay type: functional
Outline: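 Female nude mice, 6-8 weeks old, injected subcutaneously with 1×10^6 H1299 cells (100 µL of a 1×10^7/mL suspension in serum-free medium). At 100-120 mm3, randomized into groups of 5. Dosed orally each day for 21 days with drug dissolved in DMSO, or with vehicle. Caliper measurements and body weight taken every other day. Volume = short²×long×0.5. Growth inhibition based on change in volume relative to vehicle. Tumours weighed at the end.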

[3] = tested on: Tyrosine-protein kinase ABL1 (Homo sapiens), P00519 [H396P]; assay: Inhibition of recombinant human ABL H396P mutant (27 to end residues) at 1 uM using EAIYAAPFAKKK as substrate measured after 40 mins in presence of [gamma33P]ATP by scintillation counting method relative to control
[4] = molecular target: Activin receptor type-1 (Homo sapiens) (UniProt Q04771); assay: Inhibition of recombinant human ALK2 (147 to end residues) at 1 uM using casein as substrate measured after 40 mins in presence of [gamma33P]ATP by scintillation counting method relative to control
Outline: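 Single-point inhibition at 1 µM was measured in the Eurofins KinaseProfiler panel. Values are the mean of two independent experiments.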

[5] = molecular target: SRSF protein kinase 3 (Homo sapiens) (UniProt Q9UPE1); assay: Inhibition of recombinant full-length human MSSK1 at 1 uM using ERMRPRKRQGSVRRRV as substrate measured after 40 mins in presence of [gamma33P]ATP by scintillation counting method relative to control
[6] = molecular target: Cyclin-dependent kinase 1/cyclin B1 (Homo sapiens) (UniProt P06493+P14635); assay: Inhibition of recombinant full-length human CDK1/cyclinB at 1 uM using Histone H1 as substrate measured after 40 mins in presence of [gamma33P]ATP by scintillation counting method relative to control; assay type: protein-complex assay
[7] = tested on: RAC-beta serine/threonine-protein kinase (Homo sapiens), P31751 [S474D]; assay: Inhibition of recombinant human pkb-beta S474D mutant (120 to end residues) at 1 uM using GRPRTSSFAEGKK as substrate measured after 40 mins in presence of [gamma33P]ATP by scintillation counting method relative to control
[8] = molecular target: Death-associated protein kinase 1 (Homo sapiens) (UniProt P53355); assay: Inhibition of recombinant human DAPK1 (1 to 296 residues) at 1 uM using KKLNRTLSFAEPG as substrate measured after 40 mins in presence of [gamma33P]ATP by scintillation counting method relative to control
Homo sapiens = species: Homo sapiens; assay: Inhibition of recombinant human DDR1 V833L mutant (492 to end residues) at 1 uM using KKKSPGEYVNIEFG as substrate measured after 40 mins in presence of [gamma33P]ATP by scintillation counting method relative to control
[9] = tested on: Eukaryotic elongation factor 2 kinase (Homo sapiens), O00418 [H23R]; assay: Inhibition of recombinant human EEF2K H23R mutant (2 to end residues) at 1 uM using RKKFGESEKTKTKEFL as substrate measured after 40 mins in presence of [gamma33P]ATP by scintillation counting method relative to control
[10] = molecular target: Ephrin type-A receptor 2 (Homo sapiens) (UniProt P29317); assay: Inhibition of recombinant human EphA2 (596 to 900 residues) at 1 uM using poly(Glu, Tyr) 4:1 as substrate measured after 40 mins in presence of [gamma33P]ATP by scintillation counting method relative to control
[11] = tested on: Proto-oncogene tyrosine-protein kinase receptor Ret (Homo sapiens), P07949 [V804M]; assay: Inhibition of human Ret V804M mutant (658 to end residues) at 1 uM using KKKVSRSGLYRSPSMPENLNRPR as substrate measured after 40 mins in presence of [gamma33P]ATP by scintillation counting method relative to control
Outline: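 Percent inhibition of kinase activity at a single compound concentration, measured by the outsourced Eurofins KinaseProfiler panel. Values are the mean of two independent experiments.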

[12] = molecular target: Ribosomal protein S6 kinase alpha-1 (Homo sapiens) (UniProt Q15418); assay: Inhibition of recombinant full-length human Rsk1 at 1 uM using KKKNRTLSVA as substrate measured after 40 mins in presence of [gamma33P]ATP by scintillation counting method relative to control
[13] = molecular target: Serine/threonine-protein kinase 33 (Homo sapiens) (UniProt Q9BYT3); assay: Inhibition of recombinant full-length human STK33 at 1 uM using myelin basic protein as substrate measured after 40 mins in presence of [gamma33P]ATP by scintillation counting method relative to control
[14] = molecular target: Testis-specific serine/threonine-protein kinase 1 (Homo sapiens) (UniProt Q9BXA7); assay: Inhibition of recombinant full-length human TSSK1 at 1 uM using KKKVSRSGLYRSPSMPENLNRPR as substrate measured after 40 mins in presence of [gamma33P]ATP by scintillation counting method relative to control
[15] = molecular target: Mitogen-activated protein kinase kinase kinase 20 (Homo sapiens) (UniProt Q9NYL2); assay: Inhibition of recombinant full-length human ZAK at 1 uM using MBP as substrate measured after 40 mins in presence of [gamma33P]ATP by scintillation counting method relative to control
[16] = molecular target: Phosphatidylinositol 3-kinase C2 domain-containing subunit gamma (Homo sapiens) (UniProt O75747); assay: Inhibition of recombinant human PI3KC2gamma (468 to 1203 residues) at 1 uM using phosphatidylinositol as substrate measured after 40 mins by HTRF assay relative to control
Sequence of Phosphatidylinositol 3-kinase C2 domain-containing subunit gamma (Homo sapiens) (O75747 whole entry, the tested form may be a part): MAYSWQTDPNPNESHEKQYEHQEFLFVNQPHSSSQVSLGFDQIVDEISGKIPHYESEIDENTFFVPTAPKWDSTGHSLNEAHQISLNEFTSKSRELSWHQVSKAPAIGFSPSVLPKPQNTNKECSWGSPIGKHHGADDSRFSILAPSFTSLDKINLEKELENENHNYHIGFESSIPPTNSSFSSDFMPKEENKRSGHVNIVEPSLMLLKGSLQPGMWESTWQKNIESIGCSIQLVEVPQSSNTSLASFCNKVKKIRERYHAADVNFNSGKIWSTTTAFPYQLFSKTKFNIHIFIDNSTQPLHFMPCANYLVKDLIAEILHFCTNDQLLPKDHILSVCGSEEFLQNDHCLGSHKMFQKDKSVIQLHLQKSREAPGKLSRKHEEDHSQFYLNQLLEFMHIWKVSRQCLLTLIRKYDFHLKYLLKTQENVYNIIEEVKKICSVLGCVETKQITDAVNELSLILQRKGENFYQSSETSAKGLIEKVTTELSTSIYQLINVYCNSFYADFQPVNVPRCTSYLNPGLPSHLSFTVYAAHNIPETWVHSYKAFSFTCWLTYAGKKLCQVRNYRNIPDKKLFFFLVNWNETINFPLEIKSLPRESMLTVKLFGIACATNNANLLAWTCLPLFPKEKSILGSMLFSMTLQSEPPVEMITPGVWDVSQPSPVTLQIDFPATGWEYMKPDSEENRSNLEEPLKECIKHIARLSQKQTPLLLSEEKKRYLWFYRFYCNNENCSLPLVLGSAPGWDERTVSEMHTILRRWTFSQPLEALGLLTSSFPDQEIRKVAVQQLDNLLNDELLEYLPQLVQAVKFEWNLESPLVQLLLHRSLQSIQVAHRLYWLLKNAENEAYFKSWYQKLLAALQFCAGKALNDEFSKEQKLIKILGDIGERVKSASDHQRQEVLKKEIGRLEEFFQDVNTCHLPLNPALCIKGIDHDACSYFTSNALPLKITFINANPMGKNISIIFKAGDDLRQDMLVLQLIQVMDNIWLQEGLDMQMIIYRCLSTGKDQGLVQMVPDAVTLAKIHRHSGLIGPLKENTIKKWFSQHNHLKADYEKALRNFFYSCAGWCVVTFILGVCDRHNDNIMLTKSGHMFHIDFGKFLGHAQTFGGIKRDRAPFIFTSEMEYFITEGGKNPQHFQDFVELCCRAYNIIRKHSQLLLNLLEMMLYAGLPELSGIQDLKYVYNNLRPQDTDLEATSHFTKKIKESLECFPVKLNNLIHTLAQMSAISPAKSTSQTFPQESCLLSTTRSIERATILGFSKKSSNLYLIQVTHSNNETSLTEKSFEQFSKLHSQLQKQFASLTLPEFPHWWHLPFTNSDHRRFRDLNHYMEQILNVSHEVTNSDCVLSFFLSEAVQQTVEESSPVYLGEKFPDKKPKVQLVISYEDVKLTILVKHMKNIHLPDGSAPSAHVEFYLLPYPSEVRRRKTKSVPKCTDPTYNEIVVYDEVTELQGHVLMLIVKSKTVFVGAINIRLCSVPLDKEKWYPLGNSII

Sequence of SRSF protein kinase 3 (Homo sapiens) (Q9UPE1 whole entry): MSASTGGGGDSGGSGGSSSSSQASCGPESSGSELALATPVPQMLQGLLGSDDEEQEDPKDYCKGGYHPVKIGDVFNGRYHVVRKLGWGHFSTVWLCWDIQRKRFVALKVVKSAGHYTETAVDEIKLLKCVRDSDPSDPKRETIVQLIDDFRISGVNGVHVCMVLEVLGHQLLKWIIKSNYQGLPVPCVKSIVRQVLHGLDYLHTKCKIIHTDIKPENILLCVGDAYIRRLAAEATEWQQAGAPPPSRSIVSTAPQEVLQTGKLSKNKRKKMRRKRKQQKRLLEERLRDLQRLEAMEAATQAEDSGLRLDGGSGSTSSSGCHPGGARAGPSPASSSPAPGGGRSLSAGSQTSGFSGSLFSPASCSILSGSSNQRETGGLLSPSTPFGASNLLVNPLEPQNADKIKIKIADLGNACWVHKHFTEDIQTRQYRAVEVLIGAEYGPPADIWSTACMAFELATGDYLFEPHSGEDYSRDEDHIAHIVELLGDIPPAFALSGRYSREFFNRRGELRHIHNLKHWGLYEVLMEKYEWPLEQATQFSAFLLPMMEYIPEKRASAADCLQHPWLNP
Sequence of Eukaryotic elongation factor 2 kinase (Homo sapiens), O00418 [H23R] (O00418 whole entry H23R, the tested form may be a part): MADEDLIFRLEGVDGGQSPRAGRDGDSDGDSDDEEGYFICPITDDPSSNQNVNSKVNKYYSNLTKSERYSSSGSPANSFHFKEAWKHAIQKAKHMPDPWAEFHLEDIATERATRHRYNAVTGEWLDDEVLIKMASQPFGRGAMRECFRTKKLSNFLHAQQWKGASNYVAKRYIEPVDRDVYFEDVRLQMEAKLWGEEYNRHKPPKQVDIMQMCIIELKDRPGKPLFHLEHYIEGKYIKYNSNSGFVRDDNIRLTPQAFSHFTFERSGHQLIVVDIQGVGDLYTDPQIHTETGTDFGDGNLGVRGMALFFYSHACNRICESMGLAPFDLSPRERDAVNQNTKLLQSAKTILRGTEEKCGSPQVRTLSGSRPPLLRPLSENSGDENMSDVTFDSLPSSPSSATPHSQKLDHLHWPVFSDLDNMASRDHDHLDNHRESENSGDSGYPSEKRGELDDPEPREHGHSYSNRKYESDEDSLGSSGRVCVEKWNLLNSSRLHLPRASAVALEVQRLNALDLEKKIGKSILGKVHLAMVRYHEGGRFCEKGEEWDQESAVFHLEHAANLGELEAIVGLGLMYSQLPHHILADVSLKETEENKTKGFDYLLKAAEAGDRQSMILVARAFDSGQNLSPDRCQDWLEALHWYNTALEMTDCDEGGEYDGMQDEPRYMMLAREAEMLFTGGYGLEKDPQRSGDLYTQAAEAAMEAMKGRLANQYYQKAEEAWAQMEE
Sequence of RAC-beta serine/threonine-protein kinase (Homo sapiens), P31751 [S474D] (P31751 whole entry S474D, the tested form may be a part): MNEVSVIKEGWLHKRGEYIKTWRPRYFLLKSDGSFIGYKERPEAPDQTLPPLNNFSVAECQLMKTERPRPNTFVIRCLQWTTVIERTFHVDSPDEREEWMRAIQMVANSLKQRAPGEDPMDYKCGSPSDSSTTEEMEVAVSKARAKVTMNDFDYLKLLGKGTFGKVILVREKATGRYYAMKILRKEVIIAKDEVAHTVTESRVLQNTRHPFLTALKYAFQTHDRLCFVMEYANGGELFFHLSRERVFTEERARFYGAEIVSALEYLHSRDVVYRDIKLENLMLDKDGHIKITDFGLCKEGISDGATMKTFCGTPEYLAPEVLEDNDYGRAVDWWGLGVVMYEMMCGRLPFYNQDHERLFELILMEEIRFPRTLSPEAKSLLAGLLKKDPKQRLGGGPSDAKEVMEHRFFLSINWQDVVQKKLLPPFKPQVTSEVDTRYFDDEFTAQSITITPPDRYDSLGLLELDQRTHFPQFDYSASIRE
Sequence of Cyclin-dependent kinase 1/cyclin B1 (Homo sapiens) (P06493 whole entry, looked up): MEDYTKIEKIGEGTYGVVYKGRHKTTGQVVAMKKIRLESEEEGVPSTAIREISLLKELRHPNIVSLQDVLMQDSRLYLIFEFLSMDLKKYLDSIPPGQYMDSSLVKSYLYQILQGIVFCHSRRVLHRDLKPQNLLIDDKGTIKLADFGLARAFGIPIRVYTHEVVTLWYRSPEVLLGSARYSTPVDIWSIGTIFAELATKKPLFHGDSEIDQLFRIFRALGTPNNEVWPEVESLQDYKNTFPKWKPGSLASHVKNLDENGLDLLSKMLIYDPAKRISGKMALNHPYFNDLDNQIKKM
Sequence of Cyclin-dependent kinase 1/cyclin B1 (Homo sapiens) (P14635 whole entry, looked up): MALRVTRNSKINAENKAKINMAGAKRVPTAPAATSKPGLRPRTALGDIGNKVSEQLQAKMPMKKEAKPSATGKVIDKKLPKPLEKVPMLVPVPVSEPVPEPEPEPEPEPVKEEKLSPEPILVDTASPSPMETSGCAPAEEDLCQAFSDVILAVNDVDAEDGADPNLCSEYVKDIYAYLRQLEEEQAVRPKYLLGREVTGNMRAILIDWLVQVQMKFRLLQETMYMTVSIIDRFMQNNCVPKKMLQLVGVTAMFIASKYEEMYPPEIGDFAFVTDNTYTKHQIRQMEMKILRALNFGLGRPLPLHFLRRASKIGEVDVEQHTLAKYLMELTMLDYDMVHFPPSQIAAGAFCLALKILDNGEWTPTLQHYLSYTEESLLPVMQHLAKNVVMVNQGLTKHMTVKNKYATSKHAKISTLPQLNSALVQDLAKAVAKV
Sequence of Testis-specific serine/threonine-protein kinase 1 (Homo sapiens) (Q9BXA7 whole entry): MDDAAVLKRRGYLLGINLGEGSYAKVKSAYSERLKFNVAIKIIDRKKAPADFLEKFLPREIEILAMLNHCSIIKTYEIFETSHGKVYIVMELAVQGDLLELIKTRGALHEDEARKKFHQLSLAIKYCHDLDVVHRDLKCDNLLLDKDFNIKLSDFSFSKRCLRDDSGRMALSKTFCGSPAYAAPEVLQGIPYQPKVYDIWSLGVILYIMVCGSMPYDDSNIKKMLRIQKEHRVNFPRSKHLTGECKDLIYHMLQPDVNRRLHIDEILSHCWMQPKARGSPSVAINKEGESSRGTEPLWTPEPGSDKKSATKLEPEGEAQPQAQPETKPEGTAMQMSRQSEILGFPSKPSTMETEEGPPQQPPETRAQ
Sequence of Serine/threonine-protein kinase 33 (Homo sapiens) (Q9BYT3 whole entry, looked up): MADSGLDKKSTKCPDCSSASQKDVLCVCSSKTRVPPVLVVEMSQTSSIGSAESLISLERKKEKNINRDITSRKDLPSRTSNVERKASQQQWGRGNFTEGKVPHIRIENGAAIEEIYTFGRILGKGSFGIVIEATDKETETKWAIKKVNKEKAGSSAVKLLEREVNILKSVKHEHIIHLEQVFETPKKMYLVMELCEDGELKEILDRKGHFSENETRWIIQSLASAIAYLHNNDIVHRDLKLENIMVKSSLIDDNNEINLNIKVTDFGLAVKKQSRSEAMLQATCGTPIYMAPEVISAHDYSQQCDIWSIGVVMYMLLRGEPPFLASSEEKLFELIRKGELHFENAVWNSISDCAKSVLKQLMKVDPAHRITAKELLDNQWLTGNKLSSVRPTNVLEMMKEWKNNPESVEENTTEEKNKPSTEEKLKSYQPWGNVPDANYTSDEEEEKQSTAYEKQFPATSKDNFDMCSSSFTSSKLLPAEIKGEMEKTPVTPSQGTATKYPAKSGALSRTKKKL

With `CN(C)C(=O)c1cc2cnc(Nc3ccc(NC(=O)CCCCCCCN=C=S)cc3)nc2n1C1CCCC1` the inhibition at 0.5 µM (HepG2) was 23%, the IC50 (MDA-MB-231) was 3.04 µM and the IC50 (Jurkat) was 3.43 µM. For the same molecule, the Activity (NCI-H1299 [1]) was “inactive”, the Activity (NCI-H1299 [2]) was 0.18 g and the inhibition [3] was 35%. For the same molecule, the inhibition [4] was 11%, the inhibition [5] was 18% and the inhibition [6] was 58%. The inhibition [7] was 23%, the inhibition [8] was -5% and the inhibition (Homo sapiens) was 47%. The inhibition [9] was -10%, the inhibition [10] was 15% and the inhibition [11] was 58%. For the same molecule, the inhibition [12] was 21%, the inhibition [13] was 27% and the inhibition [14] was 7%. For the same molecule, the inhibition [15] was 86% and the inhibition [16] was 3%.
